Hits are enriched below; roughly 3.8% of the tested compounds scored in any of these assays.
KCNK3 inh: human KCNK3 channel inhibition, primary screen; 340,000 compounds, 0.84% hits; O14649; AID 602410; CHO-KCNK3 thallium flux, FluxOR fluorescence; stronger effect = lower value; B-score at 10 µM;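 active means B-score under library mean minus 4 SD, starting fluorescence ratio at most library mean plus 5 SD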;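 further: more negative B-score means stronger inhibition of thallium flux through KCNK3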
Kir21 inh: Kir2.1 (mouse) channel inhibition; HEK293-Kir2.1, FluxOR thallium flux fluorescence; stronger effect = lower value; AID 1672; P35561; 310,000 compounds, 0.85% hits; B-score at 10 µM;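 active means fluorescence ratio B-score at or below minus 3 SD of library scores, with starting-brightness B-score within 2 SD, cut at about -4.2 in these data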;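 further: channel flux triggered by added potassium and thallium sulfate stimulus; B-score of peak minus minimum fluorescence over baseline after thallium stimulus; more negative B-score means stronger Kir2.1 block with less thallium influx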
Target sequence (P35561 whole entry, looked up): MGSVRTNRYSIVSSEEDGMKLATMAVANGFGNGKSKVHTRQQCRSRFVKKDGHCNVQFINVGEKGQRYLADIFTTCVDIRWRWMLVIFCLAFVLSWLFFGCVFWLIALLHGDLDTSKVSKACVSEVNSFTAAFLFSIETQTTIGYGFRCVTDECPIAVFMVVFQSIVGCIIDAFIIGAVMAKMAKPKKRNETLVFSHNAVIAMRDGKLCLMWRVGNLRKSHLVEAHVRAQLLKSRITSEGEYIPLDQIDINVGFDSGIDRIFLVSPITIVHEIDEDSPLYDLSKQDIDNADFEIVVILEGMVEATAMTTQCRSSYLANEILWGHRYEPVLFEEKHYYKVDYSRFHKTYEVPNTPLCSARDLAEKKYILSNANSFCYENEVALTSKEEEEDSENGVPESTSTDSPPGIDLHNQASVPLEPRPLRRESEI
KCNQ1 act: human KCNQ1 channel potentiation or activation. CHO-K1 KCNQ1, thallium flux FluxOR fluorescence; stronger effect = higher value. 310,000 compounds, 0.35% hits. P51787. AID 2648. B-score at 10 µM;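 active means fluorescence ratio B-score, a plate-corrected score, at least three library SD, with initial intensity B-score within 5 SD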
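System: Stable KCNQ1 CHO-K1 line | Incubation: 90 min dye loading and 20 min compound exposure, both at room temperature | Measure: Ratio B score | Medium: Assay buffer for compound exposure, DMSO matched across wells | Compound dosing: Single-concentration screen | Probe or stimulus: K+/Tl+ depolarizing stimulus | Measured by: Kinetic FluxOR fluorescence, 10 s baseline plus 110 s post-stimulus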
hERG rescue: compounds protecting human hERG from proarrhythmic drug block. activation (rescue from dofetilide block), less the hit threshold, % at 10 µM. AID 1511. 310,000 compounds, 0.51% hits. CHO-hERG, FluxOR thallium flux, dofetilide IC70 present;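 active means activation above the mean of controls blocked by dofetilide plus 5 SD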;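 further: thallium influx through hERG after potassium depolarization seen as dye fluorescence rise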
KCNK9 block: inhibitors of human KCNK9 two-pore domain potassium channel. Q9NPC2. HEK293 KCNK9, FluxOR thallium flux fluorescence; stronger effect = lower value. B-score at 10 µM. 310,000 compounds, 1.2% hits. AID 488922;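 active means ratio B-score over 3 SD below the library mean, with starting fluorescence within 5 SD of its mean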;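 further: negative B-score means less thallium flux so channel inhibition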
KCNQ1 block: inhibitors of human KCNQ1 potassium channel; P51787; B-score at 10 µM; 310,000 compounds, 1.3% hits; CHO-K1 KCNQ1, FluxOR thallium flux fluorescence; stronger effect = higher value; AID 2642;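 active means compounds whose thallium flux B-score, printed positive for inhibition, exceeds three library SD while starting fluorescence stays within three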;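 further: channel opened by potassium depolarization with thallium stimulus after 20 min compound exposure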
Large screens that a line does not name were inactive.

CC(=O)c1c(C)[nH]c(C(=O)OCC(=O)Nc2ccc(C)cc2[N+](=O)[O-])c1C	KCNQ1 block 6
Cc1ccc(C2=NN3C(C(=O)c4ccccc4)Oc4ccccc4C3C2)cc1 (configuration not stated)	none
CC1=CC(C)(C)N2C(=O)C3(C(C#N)=C(N)Oc4cc(O)ccc43)c3cccc1c32 (configuration not stated)	KCNQ1 block 6
O=C(Nc1ccc([N+](=O)[O-])cc1)Nc1ccc(Cl)cc1F	KCNQ1 block 14
OCCN=C1CCCc2c1[nH]c1ccc(Br)cc21	none
CSc1ccc(CCNC(=O)c2cc(C)nn2-c2ccccc2)cc1	none
O=[N+]([O-])c1cc2c(c(CSc3nnc(Nc4ccccc4)s3)c1)OCOC2	none
Cc1ccc(C(=O)Nc2cccc([N+](=O)[O-])c2)cc1S(=O)(=O)Nc1ccc(NC(=O)c2ccccc2)cc1	none
CC1(c2nnc(-c3cccc(Cl)c3)o2)CC(c2ccc(F)cc2)=NO1 (configuration not stated)	none
CCOc1cc(/C=N/n2cnnc2)ccc1OS(=O)(=O)c1ccc(C)cc1	Kir21 inh -5.48
CC(OC(=O)c1ccc(F)cc1)C(=O)Nc1nc(-c2cccc([N+](=O)[O-])c2)cs1 (configuration not stated)	KCNK9 block -7.4
C=CCOC(=O)c1cn(CC)c2nc(C)ccc2c1=O	none
O=C(O)CSc1nc2ccccc2[nH]1	hERG rescue 8.4
Cc1cc(O)c(-c2cc(O)c(C)cc2O)cc1O	Kir21 inh -4.8
Cc1onc(-c2ccccc2)c1C(=O)Nc1nncs1	none
CCc1ccc(C2=CC(c3cc(Br)ccc3F)n3ncnc3N2)cc1 (configuration not stated)	KCNK3 inh -8.9 (no result: Kir21 inh, KCNQ1 act, hERG rescue, KCNK9 block, KCNQ1 block)
CCOc1ccccc1CNS(=O)(=O)c1ccc2[nH]c(=O)sc2c1	Kir21 inh -5.2
CCn1cc(CCCC(=O)NCc2ccccc2OC)c2ccccc21	none
Cc1cnc(C(=O)OC(C(=O)c2ccccc2)c2ccccc2)cn1 (configuration not stated)	none (no result: Kir21 inh, KCNQ1 act, hERG rescue, KCNK9 block, KCNQ1 block)
COc1cccc(/C=C/C(=O)OCC(=O)N2CCCC2)c1OC	none (no result: Kir21 inh, KCNQ1 act, hERG rescue, KCNK9 block, KCNQ1 block)
CC(C)CCN1C(=O)c2ccc(C(=O)Nc3ccc(Br)cc3C(=O)O)cc2C1=O	KCNQ1 block 6
CCOc1ccc(Nc2ccc([N+](=O)[O-])c3nonc23)cc1	KCNQ1 block 7
COc1cccc(C(=O)CSc2nnc(-c3cc(OC)cc(OC)c3)o2)c1	hERG rescue 6.2
CCn1c(C)c(C)c2cc(C(=O)Nc3cccc(Cl)c3)ccc21	KCNQ1 block 6
O=C(Cc1cccs1)Nc1cccc(-c2nc3cc4ccccc4cc3[nH]2)c1	KCNQ1 block 9
O=c1c2ccccc2nc(SCc2ccc([N+](=O)[O-])cc2)n1-c1ccccc1	KCNK9 block -7.71
COc1ccc(NC(=O)c2cccs2)cc1NC(=O)c1ccco1	none
CN(C)Cc1c(O)ccc2c1O/C(=C\C=C\c1ccccc1)C2=O	KCNQ1 block 9
COc1ccc(C(C(=O)NC2CCCCC2)N(C(=O)c2snc(C(N)=O)c2N)c2ccc(OC)cc2OC)cc1 (configuration not stated)	none
Cc1ccc(NC(=S)NCCc2ccccc2)c(C)c1	Kir21 inh -5.1
CCOC(=O)/C(C#N)=C/c1c(N2CCN(c3ccccc3)CC2)nc2ccccn2c1=O	none
CS(=O)(=O)N(CC(=O)N1CCc2ccccc2C1)c1cccc(F)c1	Kir21 inh -4.23, hERG rescue 11.4
Cc1nn(-c2ccccc2)c(C)c1/C=N/NC(=O)c1cccs1	KCNK9 block -7.82
COC(=O)Cn1ncn2c(cc3oc(C)cc32)c1=O	none
Cc1cccc(C)c1-n1nnnc1S(=O)(=O)Cc1ccccc1Cl	KCNK3 inh -8.7 (no result: Kir21 inh, KCNQ1 act, hERG rescue, KCNK9 block, KCNQ1 block)
Cc1ccc(NC(=O)CSc2n[nH]c(C)c2[N+](=O)[O-])cc1	none
Cc1ccc(S(=O)(=O)N(Cc2ccc(F)cc2)Cc2ccco2)cc1	KCNQ1 block 6
CCOC(=O)c1sc(NC(=O)c2cc(-c3ccc(C)cc3)nc3ccccc23)c(C#N)c1C	KCNQ1 block 7
Cc1ccc(N(C(=O)CNC(=O)c2ccco2)C(C(=O)NC2CCCCC2)c2ccncc2)cc1F (configuration not stated)	none
S=C(Nc1cccc(Cl)c1Cl)Nn1cnnc1	none
CC(c1ccccc1)n1c(-c2ccncc2)n[nH]c1=S (configuration not stated)	none
CC(=O)N1CCOc2ccc(S(=O)(=O)NCc3ccccc3Cl)cc21	none
O=S(=O)(NCCN1CCOCC1)c1cc(Cl)c(Cl)cc1Cl	none
COC(=O)C(C)N1CCC(=O)c2ccccc2S1(=O)=O (configuration not stated)	none
CCCCSc1nnc2c(n1)OC(C(=O)c1ccccc1)Nc1ccccc1-2 (configuration not stated)	none (no result: KCNK3 inh)
Cc1ccc(NC(=O)C2CCN(S(=O)(=O)c3c(C)noc3/C=C/c3ccco3)CC2)nc1	none
O=C(Cn1ncc2c(=O)oc3ccccc3c21)N1CCN(c2ccccn2)CC1	none
C=CCc1cc(Cl)ccc1OCCCNC(C)C	none
CN(/N=C/c1cc(Cl)cc(Cl)c1O)C(=S)NC(C)(C)C	KCNQ1 block 13
CC1(C)SC(=S)N(/N=C/c2ccccc2O)C1N(O)C(=O)Nc1ccccc1 (configuration not stated)	KCNQ1 block 8
S=C(NCCC(c1ccccc1)c1ccccc1)Nc1ccccc1Cl	KCNQ1 block 12
CON(C)c1nc(OCCNC(=O)OCc2ccc(Cl)cc2Cl)nc(N(C)C)n1	Kir21 inh -4.3
CC1(C)NC(=O)N(CCOCCOc2ccccc2-c2ccccc2)C1=O	Kir21 inh -5.4
O=C(CNC(=O)c1ccc(Cl)cc1)OCC(=O)c1ccccc1	none
O=C(Nc1cc(Oc2ccc(Cl)cc2)cc([N+](=O)[O-])c1)c1ccco1	KCNK9 block -7
O=C(N/N=C/c1ccccn1)c1cc(Br)ccc1O	KCNQ1 act 10
CC(C)CC(C(=O)NC1CCCC1)N(Cc1ccc2c(c1)OCO2)C(=O)c1snc(C(N)=O)c1N (configuration not stated)	KCNQ1 block 6
O=C(NCCCN1CCc2ccccc2C1)Nc1ccc(Cl)cc1	Kir21 inh -4.7
CC(C)CCC[C@@H](C)[C@H]1CC[C@H]2[C@@H]3C(=O)C=C4C[C@@H](O)CC[C@]4(C)[C@H]3CC[C@]12C	none
O=C(NCCNC(=O)c1ccccc1Cl)c1ccco1	none
Cc1sc2nc(CSc3ccccc3)nc(N3CCC(C(N)=O)CC3)c2c1C	none

Screens as filed in PubChem.
